Assay results reported in ChEMBL document CHEMBL4152206, “Design, synthesis, cytotoxicity and mechanism of novel dihydroartemisinin-coumarin hybrids as potential anti-cancer agents” (Eur J Med Chem, 2018).

Experiments:
Assay type in all cases: functional, cell-based
HT-29 [1] = test: Cytotoxicity against human HT-29 cells after 96 hrs under normoxic condition by MTT assay
Outline: (§1)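 MTT viability assay in HT-29 (high CA IX) and MDA-MB-231 (normal CA IX) cells under normoxic and hypoxic conditions; IC50 values reported.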

MDA-MB-231 [2] = test: Cytotoxicity against human MDA-MB-231 cells after 96 hrs under hypoxic condition by MTT assay; outline: as §1
HT-29 [3] = test: Cytotoxicity against human HT-29 cells after 96 hrs under hypoxic condition by MTT assay; outline: as §1
MDA-MB-231 [4] = test: Cytotoxicity against human MDA-MB-231 cells after 96 hrs under normoxic condition by MTT assay; outline: as §1
[5] = Homo sapiens, HT-29, 96 h, read-out: IC50
[6] = Homo sapiens, MDA-MB-231, 96 h, read-out: IC50

SMILES: Cc1cc(=O)oc2cc(-n3cc(CCO[C@H]4O[C@@H]5O[C@@]6(C)CC[C@H]7[C@H](C)CC[C@@H]([C@H]4C)[C@@]57OO6)nn3)ccc12
- IC50 (HT-29 [1]; [5]): 8.95 µM
- IC50 (MDA-MB-231 [2]; [6]): 9.96 µM
- IC50 (HT-29 [3]; [5]): 10.9 µM
- IC50 (MDA-MB-231 [4]; [6]): 3.78 µM

SMILES: Cc1c(C)c2ccc(OCCn3cc(CCO[C@H]4O[C@@H]5O[C@@]6(C)CC[C@H]7[C@H](C)CC[C@@H]([C@H]4C)[C@@]57OO6)nn3)cc2oc1=O
- IC50 (HT-29 [1]; [5]): 3.47 µM
- IC50 (MDA-MB-231 [2]; [6]): 52.3 µM
- IC50 (HT-29 [3]; [5]): 14.6 µM
- IC50 (MDA-MB-231 [4]; [6]): 56.7 µM

SMILES: Cc1c(C)c2ccc(OCCO[C@H]3O[C@@H]4O[C@@]5(C)CC[C@H]6[C@H](C)CC[C@@H]([C@H]3C)[C@@]46OO5)cc2oc1=O
- IC50 (HT-29 [1]; [5]): 12.8 µM
- IC50 (MDA-MB-231 [2]; [6]): 12.8 µM
- IC50 (HT-29 [3]; [5]): 57.2 µM
- IC50 (MDA-MB-231 [4]; [6]): 57.2 µM

SMILES: COC(=O)c1cc2ccc(OCCn3cc(CCO[C@H]4O[C@@H]5O[C@@]6(C)CC[C@H]7[C@H](C)CC[C@@H]([C@H]4C)[C@@]57OO6)nn3)cc2oc1=O
- IC50 (HT-29 [1]; [5]): 67.2 µM
- IC50 (MDA-MB-231 [2]; [6]): 58.4 µM
- IC50 (HT-29 [3]; [5]): 75.7 µM
- IC50 (MDA-MB-231 [4]; [6]): 61 µM

SMILES: COC(=O)c1cc2ccc(OCCCn3cc(CCO[C@H]4O[C@@H]5O[C@@]6(C)CC[C@H]7[C@H](C)CC[C@@H]([C@H]4C)[C@@]57OO6)nn3)cc2oc1=O
- IC50 (HT-29 [1]; ht-29): Nd(Insoluble)
- IC50 (MDA-MB-231 [2]; mda-mb-231): Nd(Insoluble)
- IC50 (HT-29 [3]; ht-29): Nd(Insoluble)
- IC50 (MDA-MB-231 [4]; mda-mb-231): Nd(Insoluble)

SMILES: Cc1c(Cl)c(=O)oc2cc(OCCCO[C@H]3O[C@@H]4O[C@@]5(C)CC[C@H]6[C@H](C)CC[C@@H]([C@H]3C)[C@@]46OO5)ccc12
- IC50 (HT-29 [1]; [5]): 2.55 µM
- IC50 (MDA-MB-231 [2]; [6]): 2.38 µM
- IC50 (HT-29 [3]; [5]): 8.05 µM
- IC50 (MDA-MB-231 [4]; [6]): 0.6 µM

SMILES: Cc1c(Cl)c(=O)oc2cc(-n3cc(CCO[C@H]4O[C@@H]5O[C@@]6(C)CC[C@H]7[C@H](C)CC[C@@H]([C@H]4C)[C@@]57OO6)nn3)ccc12
- IC50 (HT-29 [1]; [5]): 1.5 µM
- IC50 (MDA-MB-231 [2]; [6]): 1.03 µM
- IC50 (HT-29 [3]; [5]): 0.01 µM
- IC50 (MDA-MB-231 [4]; [6]): 5.19 µM

SMILES: Cc1cc(=O)oc2cc(OCCn3cc(CCO[C@H]4O[C@@H]5O[C@@]6(C)CC[C@H]7[C@H](C)CC[C@@H]([C@H]4C)[C@@]57OO6)nn3)ccc12
- IC50 (HT-29 [1]; [5]): 5.72 µM
- IC50 (MDA-MB-231 [2]; [6]): 18.2 µM
- IC50 (HT-29 [3]; [5]): 10.7 µM
- IC50 (MDA-MB-231 [4]; [6]): 17 µM

SMILES: C[C@H]1[C@@H](Oc2ccc3c(C(F)(F)F)cc(=O)oc3c2)O[C@@H]2O[C@@]3(C)CC[C@H]4[C@H](C)CC[C@@H]1[C@@]24OO3
- IC50 (HT-29 [1]; [5]): 11.1 µM
- IC50 (MDA-MB-231 [2]; [6]): 3.25 µM
- IC50 (HT-29 [3]; [5]): 22.3 µM
- IC50 (MDA-MB-231 [4]; [6]): 56.8 µM

SMILES: C[C@H]1[C@@H](OCCc2cn(-c3ccc4c(C(F)(F)F)cc(=O)oc4c3)nn2)O[C@@H]2O[C@@]3(C)CC[C@H]4[C@H](C)CC[C@@H]1[C@@]24OO3
- IC50 (HT-29 [1]; [5]): 6.07 µM
- IC50 (MDA-MB-231 [2]; [6]): 95.7 µM
- IC50 (HT-29 [3]; [5]): 10.3 µM
- IC50 (MDA-MB-231 [4]; [6]): 1.85 µM

SMILES: CCOC(=O)c1cc2ccc(O[C@H]3O[C@@H]4O[C@@]5(C)CC[C@H]6[C@H](C)CC[C@@H]([C@H]3C)[C@@]46OO5)cc2oc1=O
- IC50 (HT-29 [1]; [5]): 3.45 µM
- IC50 (MDA-MB-231 [2]; [6]): 2.85 µM
- IC50 (HT-29 [3]; [5]): 7.17 µM
- IC50 (MDA-MB-231 [4]; [6]): 21.9 µM

SMILES: Cc1c(C)c2ccc(OCCCO[C@H]3O[C@@H]4O[C@@]5(C)CC[C@H]6[C@H](C)CC[C@@H]([C@H]3C)[C@@]46OO5)cc2oc1=O
- IC50 (HT-29 [1]; [5]): 8.71 µM
- IC50 (MDA-MB-231 [2]; [6]): 7.92 µM
- IC50 (HT-29 [3]; [5]): 3.54 µM
- IC50 (MDA-MB-231 [4]; [6]): 17.1 µM

SMILES: C[C@H]1[C@@H](OCc2cn(-c3ccc4c(C(F)(F)F)cc(=O)oc4c3)nn2)O[C@@H]2O[C@@]3(C)CC[C@H]4[C@H](C)CC[C@@H]1[C@@]24OO3
- IC50 (HT-29 [1]; [5]): 5.22 µM
- IC50 (MDA-MB-231 [2]; [6]): 49.6 µM
- IC50 (HT-29 [3]; [5]): 5.33 µM
- IC50 (MDA-MB-231 [4]; [6]): > 100 µM

SMILES: Cc1c(C)c2ccc(-n3cc(CCO[C@H]4O[C@@H]5O[C@@]6(C)CC[C@H]7[C@H](C)CC[C@@H]([C@H]4C)[C@@]57OO6)nn3)cc2oc1=O
- IC50 (HT-29 [1]; [5]): 4.71 µM
- IC50 (MDA-MB-231 [2]; [6]): 3.58 µM
- IC50 (HT-29 [3]; [5]): 0.08 µM
- IC50 (MDA-MB-231 [4]; [6]): 3.75 µM

SMILES: Cc1cc(=O)oc2cc(OCCCn3cc(CCO[C@H]4O[C@@H]5O[C@@]6(C)CC[C@H]7[C@H](C)CC[C@@H]([C@H]4C)[C@@]57OO6)nn3)ccc12
- IC50 (HT-29 [1]; [5]): 6.87 µM
- IC50 (MDA-MB-231 [2]; [6]): 14.4 µM
- IC50 (HT-29 [3]; [5]): 0.11 µM
- IC50 (MDA-MB-231 [4]; [6]): 72.2 µM

SMILES: Cc1c(F)c(=O)oc2cc(-n3cc(CCO[C@H]4O[C@@H]5O[C@@]6(C)CC[C@H]7[C@H](C)CC[C@@H]([C@H]4C)[C@@]57OO6)nn3)ccc12
- IC50 (HT-29 [1]; [5]): 9.89 µM
- IC50 (MDA-MB-231 [2]; [6]): 3.36 µM
- IC50 (HT-29 [3]; [5]): 5.66 µM
- IC50 (MDA-MB-231 [4]; [6]): 3.84 µM

SMILES: COc1cccc2c1C(=O)c1c(O)c3c(c(O)c1C2=O)C[C@@](O)(C(=O)CO)C[C@@H]3O[C@H]1C[C@H](N)[C@H](O)[C@H](C)O1 [DOXORUBICIN]
- IC50 (HT-29 [1]; [5]): 0.24 µM
- IC50 (MDA-MB-231 [2]; [6]): 5.98 µM
- IC50 (HT-29 [3]; [5]): 0.25 µM
- IC50 (MDA-MB-231 [4]; [6]): 1.07 µM

SMILES: C[C@H]1[C@@H](OCCc2cn(CCCOc3ccc4c(C(F)(F)F)cc(=O)oc4c3)nn2)O[C@@H]2O[C@@]3(C)CC[C@H]4[C@H](C)CC[C@@H]1[C@@]24OO3
- IC50 (HT-29 [1]; [5]): 5.88 µM
- IC50 (MDA-MB-231 [2]; [6]): 6.58 µM
- IC50 (HT-29 [3]; [5]): 4.29 µM
- IC50 (MDA-MB-231 [4]; [6]): 32.5 µM

SMILES: C[C@H]1[C@@H](O)O[C@@H]2O[C@@]3(C)CC[C@H]4[C@H](C)CC[C@@H]1[C@@]24OO3 [ARTENIMOL]
- IC50 (HT-29 [1]; [5]): > 100 µM
- IC50 (MDA-MB-231 [2]; [6]): 5.64 µM
- IC50 (HT-29 [3]; [5]): 18.5 µM
- IC50 (MDA-MB-231 [4]; [6]): 47.1 µM

SMILES: Cc1cc(=O)oc2cc(OCCO[C@H]3O[C@@H]4O[C@@]5(C)CC[C@H]6[C@H](C)CC[C@@H]([C@H]3C)[C@@]46OO5)ccc12
- IC50 (HT-29 [1]; [5]): 2.35 µM
- IC50 (MDA-MB-231 [2]; [6]): 0.1 µM
- IC50 (HT-29 [3]; [5]): 3.69 µM
- IC50 (MDA-MB-231 [4]; [6]): 4.29 µM

SMILES: Cc1cc(=O)oc2cc(OCCCO[C@H]3O[C@@H]4O[C@@]5(C)CC[C@H]6[C@H](C)CC[C@@H]([C@H]3C)[C@@]46OO5)ccc12
- IC50 (HT-29 [1]; [5]): 13.8 µM
- IC50 (MDA-MB-231 [2]; [6]): 22.9 µM
- IC50 (HT-29 [3]; [5]): 8.71 µM
- IC50 (MDA-MB-231 [4]; [6]): 30 µM

SMILES: Cc1c(Cl)c(=O)oc2cc(OCCCn3cc(CCO[C@H]4O[C@@H]5O[C@@]6(C)CC[C@H]7[C@H](C)CC[C@@H]([C@H]4C)[C@@]57OO6)nn3)ccc12
- IC50 (HT-29 [1]; [5]): 1.19 µM
- IC50 (MDA-MB-231 [2]; [6]): 6.07 µM
- IC50 (HT-29 [3]; [5]): 1.68 µM
- IC50 (MDA-MB-231 [4]; [6]): 31 µM

SMILES: Cc1c(C)c2ccc(OCCCn3cc(CCO[C@H]4O[C@@H]5O[C@@]6(C)CC[C@H]7[C@H](C)CC[C@@H]([C@H]4C)[C@@]57OO6)nn3)cc2oc1=O
- IC50 (HT-29 [1]; [5]): 5 µM
- IC50 (MDA-MB-231 [2]; [6]): 33.2 µM
- IC50 (HT-29 [3]; [5]): 0.11 µM
- IC50 (MDA-MB-231 [4]; [6]): > 100 µM

SMILES: Cc1c(Cl)c(=O)oc2cc(OCCn3cc(CCO[C@H]4O[C@@H]5O[C@@]6(C)CC[C@H]7[C@H](C)CC[C@@H]([C@H]4C)[C@@]57OO6)nn3)ccc12
- IC50 (HT-29 [1]; [5]): 5.28 µM
- IC50 (MDA-MB-231 [2]; [6]): 7.24 µM
- IC50 (HT-29 [3]; [5]): 2.37 µM
- IC50 (MDA-MB-231 [4]; [6]): 7.53 µM

SMILES: Cc1c(Cl)c(=O)oc2cc(OCCO[C@H]3O[C@@H]4O[C@@]5(C)CC[C@H]6[C@H](C)CC[C@@H]([C@H]3C)[C@@]46OO5)ccc12
- IC50 (HT-29 [1]; [5]): 23.9 µM
- IC50 (MDA-MB-231 [2]; [6]): 5.36 µM
- IC50 (HT-29 [3]; [5]): 7.02 µM
- IC50 (MDA-MB-231 [4]; [6]): 18 µM

SMILES: Cc1c(Cl)c(=O)oc2cc(-n3cc(CO[C@H]4O[C@@H]5O[C@@]6(C)CC[C@H]7[C@H](C)CC[C@@H]([C@H]4C)[C@@]57OO6)nn3)ccc12
- IC50 (HT-29 [1]; [5]): 4.27 µM
- IC50 (MDA-MB-231 [2]; [6]): 24.7 µM
- IC50 (HT-29 [3]; [5]): 1.15 µM
- IC50 (MDA-MB-231 [4]; [6]): 50.5 µM

SMILES: Cc1c(C)c2ccc(-n3cc(CO[C@H]4O[C@@H]5O[C@@]6(C)CC[C@H]7[C@H](C)CC[C@@H]([C@H]4C)[C@@]57OO6)nn3)cc2oc1=O
- IC50 (HT-29 [1]; [5]): 2.67 µM
- IC50 (MDA-MB-231 [2]; [6]): 4.85 µM
- IC50 (HT-29 [3]; [5]): 0.02 µM
- IC50 (MDA-MB-231 [4]; [6]): 23.4 µM
